Source: ChEMBL document CHEMBL1123581, “Differential blockade of muscarinic receptor subtypes by polymethylene tetraamines. Novel class of selective antagonists of cardiac M-2 muscarinic receptors” (J Med Chem, 1987)

Experiments:
[1] = molecular target: Muscarinic acetylcholine receptor; assay: Compound was evaluated for blocking activity on Muscarinic acetylcholine receptor in guinea pig atria; assay type: protein assay, Cavia porcellus
[2] = molecular target: Muscarinic acetylcholine receptor; assay: Compound was evaluated for blocking activity on Muscarinic acetylcholine receptor in rat bladder
How it was run: (§1)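 Male rat terminal ileum segment (20 mm, ~5 cm from ileocecal junction) or 2-mm longitudinal bladder strip, in Krebs-type solution. After 30 min equilibration, cumulative furtrethonium iodide curves (~3-fold steps) at 30-min intervals; antagonist incubated 30 min. Isometric contraction recorded.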

[3] = molecular target: Muscarinic acetylcholine receptor; assay: Compound was evaluated for blocking activity on Muscarinic acetylcholine receptor in rat ileum; assay type: tissue-based; how it was run: as §1
[4] = Selectivity ratio of pA2 of rat ileum to pA2 of rat bladder; assay type: tissue-based
How it was run: (§2)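 Computed as the antilog of the difference between pA2 values for the two tissues (atria/ileum, atria/bladder, ileum/bladder). Each pA2 is a Schild value from muscarinic agonist dose ratios at three antagonist concentrations, each n≥5.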

[5] = Selectivity ratio of pA2 of guinea pig atria to pA2 of rat ileum; assay type: tissue-based; how it was run: as §2
[6] = Selectivity ratio of pA2 of guinea pig atria to pA2 of rat bladder; how it was run: as §2

pA2 [1] | pA2 [2] | pA2 [3] | Ratio [6] | Compound | Ratio [4] | Ratio [5]
7.96 | 6.08 | 5.81 | – | COc1ccccc1CNCCCCCCNCCCCCCCCCNCCCCCCNCc1ccccc1OC.Cl.Cl.Cl.Cl | – | –
7.35 | 7.13 | 7.62 | 1.66 | COc1ccccc1CNCCCCCCNCCCCCCCCCCCCNCCCCCCNCc1ccccc1OC.Cl | 3.09 | 0.54
7.71 | 5.49 | 5.73 | 166 | COc1ccccc1CNCCCCCCNCCCCCCCCCCNCCCCCCNCc1ccccc1OC.Cl.Cl.Cl.Cl | 1.74 | 95
6.87 | 5.57 | 5.29 | 20 | COc1ccccc1CNCCCCCCNCCCCCCNCCCCCCNCc1ccccc1OC.Cl.Cl.Cl.Cl | 0.52 | 38
